Measured values as given in ChEMBL document CHEMBL1938301, “Cyclohexane 1,3-diones and their inhibition of mutant SOD1-dependent protein aggregation and toxicity in PC12 cells” (Bioorg Med Chem, 2012).

Columns and labels:
Format in all cases: cell-based
[1] = (§1) Inhibition of SOD1 G93A mutant protein aggregation-mediated cytotoxicity in rat PC12 cells expressing yellow fluorescent protein assessed as increase in cell viability; conditions: PC-12
PC-12 [2] = assay: Inhibition of SOD1 G93A mutant protein aggregation-mediated cytotoxicity in rat PC12 cells expressing yellow fluorescent protein assessed as increase in cell viability relative to radicicol; design: concentration or dose not given beside the values
How it was run: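 PC12 cells expressing G93A SOD1-YFP; MG132 proteasome inhibition induces cytotoxic mutant SOD1 aggregates. Cell survival measured as protection read-out; efficacy expressed relative to radicicol positive control.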

PC-12 [3] = assay: as §1

O=C1CC(=O)CC([C@@H]2C[C@H]2c2cc(C(F)(F)F)cc(C(F)(F)F)c2)C1 (racemic)
EC50 [1]: 0.7 µM
Efficacy (PC-12 [2]): 100%

O=C1CC(=O)CC(c2ccc(Cl)cc2Cl)C1
EC50 [1]: 4.57 µM
Efficacy (PC-12 [2]): 100%

O=C1CC(=O)CC(c2cc(-c3ccccc3)cc(C(F)(F)F)c2)C1
EC50 [1]: 0.73 µM
Efficacy (PC-12 [2]): 100%

O=C1CC(=O)CC(c2cccc(C(F)(F)F)c2)C1
EC50 [1]: 3.33 µM
Efficacy (PC-12 [2]): 100%

CCOc1ccc(C2CC(=O)CC(=O)C2)c(OCC)c1
EC50 [1]: 1.49 µM
Efficacy (PC-12 [2]): 100%

CC(c1ccccc1)C1CC(=O)CC(=O)C1 (racemic)
EC50 [1]: 5.85 µM
Efficacy (PC-12 [2]): 100%

CSc1ccc(C2CC(=O)CC(=O)C2)cc1
EC50 [1]: > 32 µM
Efficacy (PC-12 [2]): 100%

O=C1CC(=O)CC(c2ccccc2C(F)(F)F)C1
EC50 [1]: 3.2 µM
Efficacy (PC-12 [2]): 100%

Cc1cccc(C2CC(=O)CC(=O)C2)c1C
EC50 [1]: 2.39 µM
Efficacy (PC-12 [2]): 100%

O=C1CC(=O)CC(c2cccc(-c3cc(F)cc(F)c3)c2)C1
EC50 [1]: 1.24 µM
Efficacy (PC-12 [2]): 100%

O=C1CC(=O)CC(c2ccc(Oc3ccc(F)cc3)cc2)C1
EC50 [1]: 2.37 µM
Efficacy (PC-12 [2]): 100%

O=C1CC(=O)CC(c2ccc(-c3cccc(Cl)c3)o2)C1
EC50 [1]: 2.71 µM
Efficacy (PC-12 [2]): 100%

O=C1CC(=O)CC(c2ccccc2Cl)C1
EC50 [1]: > 32 µM
Efficacy (PC-12 [2]): 100%

O=C1CC(=O)CC(c2cc(-c3ccccc3)cc(-c3ccccc3)c2)C1
EC50 [1]: 2.53 µM
Efficacy (PC-12 [2]): 100%

CC(C)c1ccc(C2CC(=O)CC(=O)C2)cc1
EC50 [1]: 4.09 µM
Efficacy (PC-12 [2]): 100%

O=C1CC(=O)CC(c2cccc(OC(F)(F)F)c2)C1
EC50 [1]: 2.04 µM
Efficacy (PC-12 [2]): 100%

O=C1CC(=O)CC(c2ccc(Oc3cccc(Cl)c3)cc2)C1
EC50 [1]: 3.6 µM
Efficacy (PC-12 [2]): 100%

CCn1c2ccccc2c2cc(C3CC(=O)CC(=O)C3)ccc21
EC50 [1]: 3.09 µM
Efficacy (PC-12 [2]): 100%

O=C1CC(=O)CC(Cc2ccccc2)C1
EC50 [1]: 1.82 µM
Efficacy (PC-12 [2]): 100%

O=C1CC(=O)CC(c2cccc(Cl)c2)C1
EC50 [1]: 6.52 µM
Efficacy (PC-12 [2]): 100%

Cc1cc(C)cc(C2CC(=O)CC(=O)C2)c1
EC50 [1]: 2.4 µM
Efficacy (PC-12 [2]): 100%

O=C1CC(=O)CC(c2ccccc2Br)C1
EC50 [1]: > 32 µM
Efficacy (PC-12 [2]): 100%

O=C1CC(=O)CC(c2c(Cl)cccc2Cl)C1
EC50 [1]: 24.3 µM
Efficacy (PC-12 [2]): 100%

O=C1CC(=O)CC(c2cc(-c3ccc(F)cc3)cc(-c3ccc(F)cc3)c2)C1
EC50 [1]: 3.07 µM
Efficacy (PC-12 [2]): 100%

C[C@@H]1C[C@H]2O[C@@H]2/C=C\C=C\C(=O)Cc2c(Cl)c(O)cc(O)c2C(=O)O1
Efficacy (PC-12 [3]): 85%

CC1(COc2cc(C(F)(F)F)cc(C(F)(F)F)c2)CC(=O)CC(=O)C1
EC50 [1]: 0.7 µM
Efficacy (PC-12 [2]): 100%

O=C1CC(=O)CC(c2cc(Cl)cc(Cl)c2)C1
EC50 [1]: 2.35 µM
Efficacy (PC-12 [2]): 100%

O=C1CC(=O)CC(c2ccoc2)C1
EC50 [1]: > 32 µM
Efficacy (PC-12 [2]): 100%

O=C1CC(=O)CC([C@@H]2C[C@H]2c2ccccc2)C1
EC50 [1]: 2.65 µM
Efficacy (PC-12 [2]): 100%

CCOc1cccc(C2CC(=O)CC(=O)C2)c1OCC
EC50 [1]: 3.99 µM
Efficacy (PC-12 [2]): 100%

O=C1CC(=O)CC(COc2cc(C(F)(F)F)cc(C(F)(F)F)c2)C1
EC50 [1]: 0.7 µM
Efficacy (PC-12 [2]): 100%

O=C1CC(=O)CC(c2ccc(Oc3ccc(Cl)cc3)cc2)C1
EC50 [1]: 2.88 µM
Efficacy (PC-12 [2]): 100%

Cc1ccccc1C1CC(=O)CC(=O)C1
EC50 [1]: 3.39 µM
Efficacy (PC-12 [2]): 100%

O=C1CC(=O)CC(c2ccc3ccccc3c2)C1
EC50 [1]: 6.21 µM
Efficacy (PC-12 [2]): 100%

COc1cc(OC)cc(C2CC(=O)CC(=O)C2)c1
EC50 [1]: 5.2 µM
Efficacy (PC-12 [2]): 100%

Cc1cc(C)c(C2CC(=O)CC(=O)C2)c(C)c1
EC50 [1]: > 32 µM
Efficacy (PC-12 [2]): 100%
